Experimental data taken from PMC4826778 (Bioconjugate chemistry, 2015).
Each block holds one compound with its values, some of them ahead of it.

How the values were obtained:
MCF-7 cells [1] = test: MTT cell toxicity assay; assay type: cell-based; settings: 24 h exposure, click reaction of cyclooctyne 5 with azide 2 or 21
Outline: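 MCF-7 cells were seeded at 1 × 10⁴ cells/mL and exposed to a range of concentrations of azide and cyclooctyne for 24 h at 37 °C in 5% CO₂. MTT (5 mg/mL solution) was added for 4 h. Medium was removed, DMSO added, and OD read at 595 nm. Viability was calculated as OD sample / OD untreated control × 100%.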

[2] = reaction of 5 with benzyl azide in the same solvent system; cited from earlier work
[3] = Photophysical characterization; assay type: physicochemical; settings: for ΦF: reference quinine sulfate
[4] = Parallel artificial membrane permeability assay; assay type: in vitro ADME; settings: for % Fraction Absorbed / Log Pe: 75 μM; for % Fraction Absorbed: 16 h, ambient temperature; for Log Pe: log of the effective permeability coefficient
Outline: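 PAMPA used a polycarbonate filter (0.45 μm pore) coated for 5 min with lecithin (1% or 4% in dodecane). Donor wells held test compound at 75 μM in 5% DMSO/PBS; acceptor wells held PBS. Plates were incubated 16 h at ambient temperature with gentle shaking. Acceptor concentration was measured by UV-Vis against a theoretical-equilibrium solution. Log Pe was calculated by the Wohnsland–Faller equation; at least triplicate.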

MCF-7 cells [5] = test: Fluorescence microscopy of in-cell click reaction; assay type: cell-based; settings: 1 μM azide and 1 μM cyclooctyne 5
Outline: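 MCF-7 cells were seeded at 5 × 10⁵ cells/mL on chambered coverglass and grown overnight at 37 °C in DMEM/F12 with 5% FBS. Azide (1 μM in reduced-serum medium) was added for 4 h, followed by three PBS (pH 7.5) washes. Cyclooctyne (1 μM) was then added for 16 h at 37 °C, followed by three more washes. Imaging used 360/40 excitation and 470/40 emission filters. Controls were azide only, cyclooctyne only, and preformed adduct. 0.1% trypan blue was used for quenching.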

[6] = Kinetic analysis of SPAAC reaction by 1H NMR; settings: reaction with cyclooctyne 5 in ACN-d6/D2O (3:1, v/v)
[7] = Water solubility of azido nucleosides; assay type: physicochemical
[8] = Frequency-domain fluorescence lifetime measurements in solution; assay type: physicochemical
Outline: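 Frequency-domain lifetimes were measured in solution (MeOH) in a 2 × 10 mm quartz cuvette at 18 °C. Excitation was a frequency-modulated 280 nm LED, with emission collected through a 305 nm long-pass filter. PPO in ethanol (τ = 1.4 ns) served as lifetime reference. Modulation-phase data were fitted to a multi-exponential decay model, judged by residuals and χ².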

[9] = In 50 mM phosphate buffer pH 7.0

Compound: OCC1C2CCC#CCCC12 (stereo not shown) [Compound 5]
non-cytotoxic dosage (MCF-7 cells [1]): 1 µM
second order rate constant k [2]: 0.14 M⁻¹ s⁻¹

εmax [3]: 7100 M^−1cm^1
λmax(emi) [3, 9]: 339/434
λmax(emi) ([3]; In DMSO): 331/419
Brightness ([3]; In MeOH): 0.06 M^−1cm^1
Stokes shift ([3]; In MeOH): 58 nm
λmax(abs) ([3]; In MeOH): 269 nm
λmax(emi) ([3]; In MeOH): 327/412
ΦF ([3]; In MeOH): 0.009
Compound: 5-(1,2,3-Triazol-1H-yl)uridine-MFCO adduct [Compound 27]

% Fraction Absorbed [4]: 22%
Log Pe [4]: −0.5 cm/s
Compound: [N-]=[N+]=Nc1nc(N)c2ncn([C@@H]3O[C@H](CO)[C@@H](O)[C@H]3O)c2n1 [Compound 19, 2-azidoadenosine]
fluorescence localization in live cells (MCF-7 cells [5]): fluorescence localized in the nucleus

water solubility [7]: easily water soluble
Compound: [N-]=[N+]=Nc1nc2c(N)ncnc2n1[C@@H]1O[C@H](CO)[C@@H](O)[C@H]1O [Compound 1, 8-azidoadenosine]
second order rate constant [6]: 0.11 M⁻¹ s⁻¹

εmax [3]: 16400 M^−1cm^1
λmax(emi) [3, 9]: 399 nm
λmax(emi) ([3]; In DMSO): 397 nm
Brightness ([3]; In MeOH): 0.10 M^−1cm^1
Stokes shift ([3]; In MeOH): 111 nm
λmax(abs) ([3]; In MeOH): 271 nm
λmax(emi) ([3]; In MeOH): 399 nm
λmax(exc) ([3]; In MeOH): 288 nm
ΦF ([3]; In MeOH): 0.006
τ1 ([8]; In MeOH): 0.10 ns
τ2 ([8]; In MeOH): 0.90 ns
τ3 ([8]; In MeOH): 5.30 ns
f1 ([8]; In MeOH, fractional contribution of τ1): 0.46%
f2 ([8]; In MeOH, fractional contribution of τ2): 0.39%
f3 ([8]; In MeOH, fractional contribution of τ3): 0.15%
τaverage ([8]; in vitro (methanol solution)): 1.20 ns
Compound: 8-(1,2,3-Triazol-1H-yl)adenosine-MFCO adduct [Compound 17]

% Fraction Absorbed [4]: 20%
Log Pe [4]: −0.5 cm/s
Compound: [N-]=[N+]=Nc1nc2c(N)ncnc2n1[C@H]1C[C@H](O)[C@@H](CO)O1 [Compound 4, 8-azido-2′-deoxyadenosine]

fluorescence of azide substrate [3]: no fluorescence
% Fraction Absorbed [4]: 18%
Log Pe [4]: −0.5 cm/s
water solubility [7]: easily water soluble
Compound: [N-]=[N+]=Nc1nc2c(N)ncnc2n1[C@@H]1O[C@H](CO)[C@@H](O)[C@@H]1O [Compound 2, 8-azido-9-(β-D-arabinofuranosyl)adenine]
Permeability (fraction absorbed) ([4]; 150 μM concentration): b Permeability for 2 at a 150 μM concentration was also 18%.
non-cytotoxic dosage (MCF-7 cells [1]): 1 µM
fluorescence localization in live cells (MCF-7 cells [5]): strong fluorescent localization to the nucleus

fluorescence of azide substrate [3]: no noticeable fluorescence
Compound: [N-]=[N+]=Nc1cn([C@@H]2O[C@H](CO)[C@@H](O)[C@H]2O)c(=O)[nH]c1=O [Compound 21, 5-azidouridine]
non-cytotoxic dosage (MCF-7 cells [1]): 1 µM
fluorescence localization in live cells (MCF-7 cells [5]): fluorescence localized in the nucleus
